Series [1] concerns the target T1, Aspartate aminotransferase, mitochondrial (Mus musculus) (UniProt P05202).
T1 sequence (whole entry): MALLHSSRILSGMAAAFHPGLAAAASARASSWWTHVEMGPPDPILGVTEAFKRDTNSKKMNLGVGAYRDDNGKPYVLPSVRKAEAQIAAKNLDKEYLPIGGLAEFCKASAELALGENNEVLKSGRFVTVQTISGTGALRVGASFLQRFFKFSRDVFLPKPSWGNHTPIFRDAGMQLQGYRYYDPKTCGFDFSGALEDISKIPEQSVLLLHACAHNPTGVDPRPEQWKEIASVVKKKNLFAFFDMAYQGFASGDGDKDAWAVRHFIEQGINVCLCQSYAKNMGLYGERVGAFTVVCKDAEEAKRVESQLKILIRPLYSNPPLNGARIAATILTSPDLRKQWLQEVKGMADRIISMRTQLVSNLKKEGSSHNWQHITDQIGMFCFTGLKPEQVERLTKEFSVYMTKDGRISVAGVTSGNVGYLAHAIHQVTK
Nature of the series: Toxicity index as ratio of serum ASAT levels in transfected and control mice. In kind it is functional. Summed up:
(§1)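 Female Swiss mice, 6 weeks old, given one 200 µL tail-vein injection of cationic phosphonolipid/pTG11033 lipoplexes (lipid:DNA charge ratio 4, 50 µg DNA per animal). Lipoplexes were held 30 min at room temperature beforehand. Serum was taken from coagulated blood 24 h later and transaminases measured on an automated analyser. Results are mean (SEM) of 6 animals. TI = transfected/control mouse transaminase level.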

Series [2] in a line: (§2) In vivo toxic effect of alanine aminotransferase (ALAT) was determined 24 hr after mice were injected with 50 microg of pTG11033 plasmid complexed with compound into serum with cholesterol. In kind it is ADME, organism-based. The settings on record: mouse. The essentials:
as §1

The nature of series [3]: In vivo toxic effect of alanine aminotransferase (ALAT) was determined 24 hr after mice were injected with 50 microg of pTG11033 plasmid complexed with compound into serum without co-lipid. The settings on record: mouse. It is filed as ADME, organism-based. The essentials:
as §1

Series [4] has as its target T1, Aspartate aminotransferase, mitochondrial (Mus musculus). Kind of series: In vivo toxic effect as serum aspartate aminotransferase (ASAT) 24 hr after cholesterol complexed 50 ug pTG11033 plasmid injection into mice. It is filed as functional, organism-based. The essentials:
as §1

A short description of series [5]: In vivo toxic effect of alanine aminotransferase (ALAT) was determined 24 hr after mice were injected with 50 microg of pTG11033 plasmid complexed with compound into serum with DOPE. In kind it is ADME, organism-based. The conditions noted are these: mouse. The essentials:
as §1

Series [6] concerns the target T1, Aspartate aminotransferase, mitochondrial (Mus musculus). Kind of series: In vivo toxic effect as serum aspartate aminotransferase (ASAT) 24 hr after DOPE complexed 50 ug pTG11033 plasmid injection into mice. In kind it is functional, organism-based. The essentials: as §1
For series [7] the target is unchanged. Nature of the series: In vivo toxic effect as serum aspartate aminotransferase (ASAT) 24 hr after 50 ug pTG11033 plasmid injection without co-lipid into mice. It is filed as functional, organism-based. Summed up:
as §1

The nature of series [8]: as §2. More on the design: unit not given beside the values. In kind it is ADME, organism-based. The settings on record: mouse. The essentials:
as §1

Each structure is given as a SMILES string. Where “and” joins values, the source holds several entries; their conditions need not be identical. Identical values can stand only once.

With `CCCCCCCCCCCCCCOP(=O)(CC[As+](C)(C)C)OCCCCCCCCCCCCCC.[I-]`, the TI in series [1] is 1.47 [middle of 4 runs]. Moreover, the Toxicity in series [2] is 41; in series [3], 26; in series [4], 190; in series [5] it was 34; in series [6], 155; in series [7] it was 79.

In the case of `CCCCCCCCCCCCCCOP(=O)(CC[P+](C)(C)C)OCCCCCCCCCCCCCC.[I-]`, the TI in series [1] is 1.69 (2×) and 2.39 and 2.45. Further, the Toxicity was 55 in series [3]; 174 in series [4]; 39 in series [5]; 145 in series [6]; 34 in series [8]; 120 in series [7].

As to `CCCCCCCC/C=C\CCCCCCCC(=O)OCC(C[N+](C)(C)C)OC(=O)CCCCCCC/C=C\CCCCCCCC.[Cl-]` (stereo not given), the Toxicity turned out to be 70 in series [3]; 255 in series [4]; 74 in series [5]; 275 in series [6]; 37 in series [8]; 657 in series [7].

Take `CCCCCCCC/C=C/CCCCCCCCOP(=O)(CC[As+](C)(C)C)OCCCCCCCC/C=C/CCCCCCCC.[I-]`: the Toxicity was determined as 35 in series [3]; 600 in series [4]; 36 in series [5]; 303 in series [6]; 172 in series [8]; 225 in series [7].

Take `CCCCCCCCCCCCCCOP(=O)(C[N+](C)(C)C)OCCCCCCCCCCCCCC.[I-]`: the TI in series [1] is 1.12 [middle of 4 runs]. Moreover, the Toxicity in series [3] came to 25; in series [4] it was 75; in series [5], 31; in series [6], 130; in series [8], 24; in series [7], 80.

In the case of `CCCCCCCC/C=C/CCCCCCCCOP(=O)(CC[P+](C)(C)C)OCCCCCCCC/C=C/CCCCCCCC.[I-]`, the Toxicity in series [2] is 184; in series [3], 35; in series [4], 685; in series [5] it was 65; in series [6], 646; in series [7] it was 250.

With `CCCCCCCC/C=C/CCCCCCCCOP(=O)(C[N+](C)(C)C)OCCCCCCCC/C=C/CCCCCCCC.[I-]`, the Toxicity is 250 in series [3]; 225 in series [4]; 30 in series [5]; 125 in series [6]; 70 in series [8]; 900 in series [7].

(Values after ChEMBL document CHEMBL1133536, “Cation substitution in cationic phosphonolipids: a new concept to improve transfection activity and decrease cellular toxicity” (J Med Chem, 2000).)
